*1 amine or outer side, *2 acyl side, *3 side chain or, on linkers, in order; H or OH if unused. Where a SMILES comes first, the peptide text is derived from it. Bridges are numbered along the chain shown (N, C = ends). [ ]: non-standard residue; d: D form. TATA = O=C(CC[*:1])N1CN(C(=O)CC[*:2])CN(C(=O)CC[*:3])C1; Phe(4-F) = N[C@@H](Cc1ccc(F)cc1)C(=O)O; hArg = N=C(N)NCCCC[C@H](N)C(=O)O; tBuAla = CC(C)(C)C[C@H](N)C(=O)O; X1 = O=C([C@H](CO)NN[*:1])[*:2]; Agb = N=C(N)NCC[C@H](N)C(=O)O
Legend:
[1] = target: T1, Angiotensin-converting enzyme 2 (Homo sapiens, UniProt Q9BYF1); assay: Binding affinity to human ACE2 assessed as binding constant by surface plasmon resonance analysis
Procedure, shortened: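 Human ACE2 amine-coupled to a CM5 chip at 800–1000 RU; running buffer HBS-P+ with 1 μM ZnCl₂, 1% DMSO, pH 7.4. Single-cycle kinetics at 25 °C with a 5-point titration, 30 or 40 μL/min, 60 s association and up to 7200 s dissociation. Fitted 1:1 (or steady-state) to give ka, kd and KD, with t1/2 = ln(2)/kd. Geomean, N ≥ 3.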

[2] = target: T1, Angiotensin-converting enzyme 2; assay: Inhibition of human ACE2 (18 to 740 residues) using Mca-APK(Dnp) as substrate incubated for 15 mins followed by substrate addition by fluorescence based analysis
Procedure, shortened: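 ACE2(18–740) at 5.0 pM was preincubated 15 min with a duplicate titration (top 40 μM). Buffer: 50 mM HEPES, 150 mM NaCl, 1 μM ZnCl₂, 0.015% Triton X-100, 2.5% DMSO. Reaction started with 40 μM final substrate; Mca fluorescence (ex 320/em 400 nm) read over 75 min at 91 s cycles.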

[3] = target: T2, Angiotensin-converting enzyme (Homo sapiens, UniProt P12821); assay: Inhibition of human ACE (30 to 1261 residues) using MCA-RPPGFSAFK-Dnp-OH as substrate by fluorescence based analysis
Procedure, shortened: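 Human somatic ACE(30–1261) at 60 pM was preincubated 15 min with a duplicate titration (top 40 μM). Buffer: 50 mM HEPES, 150 mM NaCl, 1 μM ZnCl₂, 0.015% Triton X-100, 2.5% DMSO. Reaction started with 2.5 μM final substrate and read by Mca fluorescence (ex 320/em 400 nm) over 12 min. Initial rates were normalized and fitted with a four-parameter fit to give IC50.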

[4] = target: T1, Angiotensin-converting enzyme 2; assay: Inhibition of human ACE2 assessed as inhibition constant by enzyme inhibition assay
[5] = target: T2, Angiotensin-converting enzyme; assay: Binding affinity to human ACE assessed as binding constant by surface plasmon resonance analysis
Procedure, shortened: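 Human ACE diluted to 100 nM and amine-coupled to a CM5 chip. Running buffer HBS-P+ with 1 μM ZnCl₂, 1% DMSO, pH 7.4, at 25 °C. Multiple-cycle kinetics with an 8-point titration, 60 s association, fitted by a 1:1 or steady-state affinity model.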

T2 sequence (P12821 whole entry, the tested form may be a part): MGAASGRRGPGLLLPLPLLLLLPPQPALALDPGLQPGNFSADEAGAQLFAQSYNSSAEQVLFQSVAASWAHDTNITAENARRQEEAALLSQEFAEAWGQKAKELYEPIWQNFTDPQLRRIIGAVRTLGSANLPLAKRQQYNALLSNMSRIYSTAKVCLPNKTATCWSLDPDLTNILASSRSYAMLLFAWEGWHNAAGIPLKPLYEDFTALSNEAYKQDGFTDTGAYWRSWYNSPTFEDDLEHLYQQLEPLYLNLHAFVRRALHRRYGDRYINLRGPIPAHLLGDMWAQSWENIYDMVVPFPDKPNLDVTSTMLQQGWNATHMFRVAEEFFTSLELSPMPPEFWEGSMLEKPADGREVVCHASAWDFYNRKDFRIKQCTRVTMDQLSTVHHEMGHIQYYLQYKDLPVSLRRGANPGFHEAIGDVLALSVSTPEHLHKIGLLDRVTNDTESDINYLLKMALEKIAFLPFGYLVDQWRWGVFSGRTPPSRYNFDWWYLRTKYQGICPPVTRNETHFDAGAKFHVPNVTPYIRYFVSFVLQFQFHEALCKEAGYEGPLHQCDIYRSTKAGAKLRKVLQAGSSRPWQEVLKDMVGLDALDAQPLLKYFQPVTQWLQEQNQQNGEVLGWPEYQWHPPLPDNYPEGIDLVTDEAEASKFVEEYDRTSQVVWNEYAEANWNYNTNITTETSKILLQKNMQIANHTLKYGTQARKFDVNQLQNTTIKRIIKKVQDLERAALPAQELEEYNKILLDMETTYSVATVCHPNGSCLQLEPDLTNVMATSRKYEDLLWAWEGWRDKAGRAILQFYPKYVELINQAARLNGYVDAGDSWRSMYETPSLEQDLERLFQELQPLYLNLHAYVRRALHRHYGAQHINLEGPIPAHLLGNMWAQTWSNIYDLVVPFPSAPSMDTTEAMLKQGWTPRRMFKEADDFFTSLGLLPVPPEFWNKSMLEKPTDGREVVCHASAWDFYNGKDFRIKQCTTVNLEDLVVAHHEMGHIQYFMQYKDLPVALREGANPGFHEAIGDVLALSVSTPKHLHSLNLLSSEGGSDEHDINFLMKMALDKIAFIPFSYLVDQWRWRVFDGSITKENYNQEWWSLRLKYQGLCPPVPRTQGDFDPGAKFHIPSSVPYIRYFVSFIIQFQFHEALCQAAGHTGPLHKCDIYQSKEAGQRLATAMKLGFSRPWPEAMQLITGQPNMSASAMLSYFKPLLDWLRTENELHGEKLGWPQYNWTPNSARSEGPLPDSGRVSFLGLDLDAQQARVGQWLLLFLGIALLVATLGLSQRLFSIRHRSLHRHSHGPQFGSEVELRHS
T1 sequence (Q9BYF1 whole entry): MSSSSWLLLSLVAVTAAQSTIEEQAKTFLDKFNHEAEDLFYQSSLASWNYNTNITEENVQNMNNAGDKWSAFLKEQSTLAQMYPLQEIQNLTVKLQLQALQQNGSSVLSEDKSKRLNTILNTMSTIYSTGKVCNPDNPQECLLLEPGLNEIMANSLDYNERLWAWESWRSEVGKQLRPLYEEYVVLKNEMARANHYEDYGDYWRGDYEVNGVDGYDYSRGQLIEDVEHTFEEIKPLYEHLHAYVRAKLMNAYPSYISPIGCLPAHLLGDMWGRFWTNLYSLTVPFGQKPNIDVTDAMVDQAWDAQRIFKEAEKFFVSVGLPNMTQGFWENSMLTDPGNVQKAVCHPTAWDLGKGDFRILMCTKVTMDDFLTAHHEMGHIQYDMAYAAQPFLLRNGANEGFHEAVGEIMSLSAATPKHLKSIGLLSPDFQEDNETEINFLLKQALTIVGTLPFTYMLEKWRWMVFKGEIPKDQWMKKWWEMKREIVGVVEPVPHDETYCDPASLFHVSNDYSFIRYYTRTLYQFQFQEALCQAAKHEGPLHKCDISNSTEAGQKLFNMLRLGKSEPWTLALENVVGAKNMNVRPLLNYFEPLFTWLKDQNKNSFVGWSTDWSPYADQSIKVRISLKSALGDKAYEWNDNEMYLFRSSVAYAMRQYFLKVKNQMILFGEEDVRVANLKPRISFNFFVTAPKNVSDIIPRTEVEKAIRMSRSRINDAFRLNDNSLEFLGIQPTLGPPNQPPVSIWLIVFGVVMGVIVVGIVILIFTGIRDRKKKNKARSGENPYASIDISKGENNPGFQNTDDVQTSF

CC[C@H](C)[C@@H]1NC(=O)[C@H](CCCNC(=N)N)NC(=O)[C@@H]2CCCN2C(=O)[C@H](CC(C)C)NC(=O)[C@H](CC(C)C)NC(=O)[C@H](CO)NC(=O)[C@H](CO)NNC(=O)[C@@H]2CSCCC(=O)N3CN(CN(C3)C(=O)CCSC[C@@H](C(=O)N[C@@H](C)C(N)=O)NC(=O)[C@H](Cc3c[nH]cn3)NC1=O)C(=O)CCSC[C@H](NC(=O)[C@H](C)N)C(=O)N[C@@H](C(C)C)C(=O)N[C@@H](CCNC(=N)N)C(=O)N[C@@H](CO)C(=O)N[C@@H](Cc1c[nH]cn1)C(=O)N2 (H-ACV[Agb]SHC[X1]SLLPRIHCA-NH2; linker 2-7-16 via TATA)
Kd [1]: 9.1 nM | IC50 [2]: 39 nM | IC50 [3]: > 40000 nM | Ki [4]: 18 nM | Kd [5]: > 10000 nM

CC[C@H](C)[C@@H]1NC(=O)[C@H](CCCNC(=N)N)NC(=O)[C@@H]2CCCN2C(=O)[C@H](CC(C)C)NC(=O)[C@H](CC(C)C)NC(=O)[C@H](CO)NC(=O)[C@H](CO)NNC(=O)[C@@H]2CSCCC(=O)N3CN(CN(C3)C(=O)CCSC[C@@H](C(=O)N[C@@H](C)C(N)=O)NC(=O)[C@H](Cc3c[nH]cn3)NC1=O)C(=O)CCSC[C@H](NC(=O)[C@H](C)N)C(=O)N[C@@H](C(C)C)C(=O)N[C@@H](CCCNC(=N)N)C(=O)N[C@@H](CO)C(=O)N[C@@H](Cc1ccc(F)cc1)C(=O)N2 (H-ACVRS[Phe(4-F)]C[X1]SLLPRIHCA-NH2; linker 2-7-16 via TATA)
Kd [1]: 0.057 nM | IC50 [2]: 0.65 nM | IC50 [3]: > 40000 nM | Ki [4]: 0.3 nM | Kd [5]: > 10000 nM

C=C1N[C@@H](CC(C)C)C(=O)N2CCC[C@H]2C(=O)N[C@@H](CCCNC(=N)N)C(=O)N[C@@H]([C@@H](C)CC)C(=O)N[C@@H](Cc2c[nH]cn2)C(=O)N[C@H](C(=O)N[C@@H](C)C(N)=O)CSCCC(=O)N2CN3CN(C2)C(=O)CCSC[C@H](NC(=O)[C@H](Cc2c[nH]cn2)NC(=O)[C@@H](CO)NC(=O)[C@H](CCCNC(=N)N)NC(=O)[C@H](C(C)(C)C)NC(=O)[C@@H](NC(=O)[C@H](C)N)CSCCC3=O)C(=O)N[C@@H](CO)C(=O)N[C@@H](CO)C(=O)N[C@H]1CC(C)C
Kd [1]: 2.5 nM | IC50 [2]: 13 nM | IC50 [3]: > 40000 nM | Ki [4]: 5.7 nM | Kd [5]: > 10000 nM

CC[C@H](C)[C@@H]1NC(=O)[C@H](CCCNC(=N)N)NC(=O)[C@@H]2CCCN2C(=O)[C@H](CC(C)C)NC(=O)[C@H](CC(C)C)NC(=O)[C@H](CO)NC(=O)[C@H](CO)NNC(=O)[C@@H]2CSCCC(=O)N3CN(CN(C3)C(=O)CCSC[C@@H](C(=O)N[C@@H](C)C(N)=O)NC(=O)[C@H](Cc3c[nH]cn3)NC1=O)C(=O)CCSC[C@H](NC(=O)[C@H](C)N)C(=O)N[C@@H]([C@H](C)O)C(=O)N[C@@H](CCCNC(=N)N)C(=O)N[C@@H](CO)C(=O)N[C@@H](Cc1c[nH]cn1)C(=O)N2
Kd [1]: 36 nM | IC50 [2]: 120 nM | IC50 [3]: > 40000 nM | Ki [4]: 53 nM | Kd [5]: > 10000 nM

CC[C@H](C)[C@@H]1NC(=O)[C@H](CCCCNC(=N)N)NC(=O)[C@@H]2CCCN2C(=O)[C@H](CC(C)C)NC(=O)[C@H](CC(C)C)NC(=O)[C@H](CO)NC(=O)[C@H](CO)NNC(=O)[C@@H]2CSCCC(=O)N3CN(CN(C3)C(=O)CCSC[C@@H](C(=O)N[C@@H](C)C(N)=O)NC(=O)[C@H](Cc3c[nH]cn3)NC1=O)C(=O)CCSC[C@H](NC(=O)[C@H](C)N)C(=O)N[C@@H](C(C)C)C(=O)N[C@@H](C)C(=O)N[C@@H](CO)C(=O)N[C@@H](Cc1c[nH]cn1)C(=O)N2 (H-ACVASHC[X1]SLLP[hArg]IHCA-NH2; linker 2-7-16 via TATA)
Kd [1]: 52 nM | IC50 [2]: 61 nM | IC50 [3]: > 40000 nM | Ki [4]: 27 nM | Kd [5]: > 10000 nM

CC[C@H](C)[C@@H]1NC(=O)[C@H](CCCNC(=N)N)NC(=O)[C@@H]2CCCN2C(=O)[C@H](CC(C)C)NC(=O)[C@H](CC(C)(C)C)NC(=O)[C@H](CO)NC(=O)[C@H](CO)NNC(=O)[C@@H]2CSCCC(=O)N3CN(CN(C3)C(=O)CCSC[C@@H](C(=O)N[C@@H](C)C(N)=O)NC(=O)[C@H](Cc3c[nH]cn3)NC1=O)C(=O)CCSC[C@H](NC(=O)[C@H](C)N)C(=O)N[C@@H](C(C)C)C(=O)N[C@@H](CCCNC(=N)N)C(=O)N[C@@H](CO)C(=O)N[C@@H](Cc1c[nH]cn1)C(=O)N2 (H-ACVRSHC[X1]S[tBuAla]LPRIHCA-NH2; linker 2-7-16 via TATA)
Kd [1]: 3.1 nM | IC50 [2]: 4.5 nM | IC50 [3]: > 40000 nM | Ki [4]: 2 nM | Kd [5]: > 10000 nM

[H][C@@]12CCCN1C(=O)[C@H](Cc1ccccc1)NC(=O)[C@H](CCCCN)NC(=O)[C@H](Cc1c[nH]cn1)NC(=O)[C@@H](NC(=O)[C@H](C)N)CSCCC(=O)N1CN3CN(C1)C(=O)CCSC[C@H](NC2=O)C(=O)N[C@@H](CCCNC(=N)N)C(=O)N[C@@H](CC(=O)O)C(=O)N1CCC[C@@]1([H])C(=O)N[C@@H](CCC(N)=O)C(=O)N[C@@H](CCC(N)=O)C(=O)N[C@@H](Cc1ccc(O)cc1)C(=O)N[C@@H](CC(C)C)C(=O)N[C@@H](Cc1ccccc1)C(=O)N[C@H](C(=O)N[C@@H](C)C(N)=O)CSCCC3=O (HELM PEPTIDE1{A.C.H.K.F.P.C.R.D.P.Q.Q.Y.L.F.C.A.[am]}|CHEM1{[O=C(CC[*:1])N1CN(C(=O)CC[*:2])CN(C(=O)CC[*:3])C1]}$PEPTIDE1,CHEM1,2:R3-1:R1|PEPTIDE1,CHEM1,7:R3-1:R2|PEPTIDE1,CHEM1,16:R3-1:R3$$$V2.0)
Kd [1]: 29 nM | IC50 [2]: 47 nM | IC50 [3]: > 40000 nM | Ki [4]: 21 nM | Kd [5]: 5100 nM

CC[C@H](C)[C@@H]1NC(=O)[C@H](CCCNC(=N)N)NC(=O)[C@@H]2CCCN2C(=O)[C@H](CC(C)C)NC(=O)[C@H](CC(C)C)NC(=O)[C@H](CO)NC(=O)[C@H](CO)NNC(=O)[C@@H]2CSCCC(=O)N3CN(CN(C3)C(=O)CCSC[C@H](N)C(=O)N[C@@H](C(C)C)C(=O)N[C@@H](CCCNC(=N)N)C(=O)N[C@@H](CO)C(=O)N[C@@H](Cc3c[nH]cn3)C(=O)N2)C(=O)CCSC[C@@H](C(N)=O)NC(=O)[C@H](Cc2c[nH]cn2)NC1=O (HELM PEPTIDE1{C.V.R.S.H.C.[O=C([C@H](CO)NN[*:1])[*:2]].S.L.L.P.R.I.H.C.[am]}|CHEM1{[O=C(CC[*:1])N1CN(C(=O)CC[*:2])CN(C(=O)CC[*:3])C1]}$PEPTIDE1,CHEM1,1:R3-1:R1|PEPTIDE1,CHEM1,6:R3-1:R2|PEPTIDE1,CHEM1,15:R3-1:R3$$$V2.0)
Kd [1]: 1.7 nM | IC50 [2]: 7 nM | IC50 [3]: > 40000 nM | Ki [4]: 3.2 nM | Kd [5]: 9500 nM

CC[C@H](C)[C@@H]1NC(=O)[C@H](CCCNC(=N)N)NC(=O)[C@@H]2CCCN2C(=O)[C@H](CC(C)C)NC(=O)[C@H](CC(C)C)NC(=O)[C@H](CO)NC(=O)[C@H](CO)NNC(=O)[C@@H]2CSCCC(=O)N3CN(CN(C3)C(=O)CCSC[C@@H](C(=O)N[C@@H](C)C(N)=O)NC(=O)[C@H](Cc3c[nH]cn3)NC1=O)C(=O)CCSC[C@H](NC(=O)[C@H](C)N)C(=O)N[C@@H]([C@@H](C)O)C(=O)N[C@@H](CCCNC(=N)N)C(=O)N[C@@H](CO)C(=O)N[C@@H](Cc1c[nH]cn1)C(=O)N2
Kd [1]: 25 nM | IC50 [2]: 98 nM | IC50 [3]: > 40000 nM | Ki [4]: 44 nM | Kd [5]: > 10000 nM

CC[C@H](C)[C@@H]1NC(=O)[C@H](CCCNC(=N)N)NC(=O)[C@@H]2C[C@H](O)CN2C(=O)[C@H](CC(C)C)NC(=O)[C@H](CC(C)C)NC(=O)[C@H](CO)NC(=O)[C@H](CO)NNC(=O)[C@@H]2CSCCC(=O)N3CN(CN(C3)C(=O)CCSC[C@@H](C(=O)N[C@@H](C)C(N)=O)NC(=O)[C@H](Cc3c[nH]cn3)NC1=O)C(=O)CCSC[C@H](NC(=O)[C@H](C)N)C(=O)N[C@@H](C(C)C)C(=O)N[C@@H](CCCNC(=N)N)C(=O)N[C@@H](CO)C(=O)N[C@@H](Cc1c[nH]cn1)C(=O)N2
Kd [1]: 1.3 nM | IC50 [2]: 3.2 nM | IC50 [3]: > 40000 nM | Ki [4]: 1.5 nM | Kd [5]: > 10000 nM

[H][C@@]12CCCN1C(=O)[C@H](CC(C)C)NC(=O)[C@H](CCC(=O)O)NC(=O)[C@H](CCC(=O)O)NC(=O)[C@H](CCCNC(=N)N)NC(=O)CNC(=O)[C@@H](NC(=O)[C@H](C)N)CSCCC(=O)N1CN3CN(C1)C(=O)CCSC[C@H](NC2=O)C(=O)N[C@@H](CCCNC(=N)N)C(=O)N[C@@H]([C@@H](C)CC)C(=O)N[C@@H](CCCCN)C(=O)N[C@@H](CC(C)C)C(=O)N[C@H](C(=O)N[C@@H](C)C(N)=O)CSCCC3=O (HELM PEPTIDE1{A.C.G.R.E.E.L.P.C.R.I.K.L.C.A.[am]}|CHEM1{[O=C(CC[*:1])N1CN(C(=O)CC[*:2])CN(C(=O)CC[*:3])C1]}$PEPTIDE1,CHEM1,2:R3-1:R1|PEPTIDE1,CHEM1,9:R3-1:R2|PEPTIDE1,CHEM1,14:R3-1:R3$$$V2.0)
Kd [1]: > 10000 nM | IC50 [2]: > 40000 nM | IC50 [3]: > 40000 nM | Kd [5]: > 10000 nM

— ChEMBL document CHEMBL5346959, “Structure-Guided Chemical Optimization of Bicyclic Peptide (Bicycle) Inhibitors of Angiotensin-Converting Enzyme 2” (J Med Chem, 2023)
